Measured values from ChEMBL document CHEMBL4765230, “Discovery of Orally Efficacious Phosphoinositide 3-Kinase δ Inhibitors with Improved Metabolic Stability” (J Med Chem, 2016).
pEC50, pIC50: −log10 of the molar value.

What was measured:
[1] = target: PI3-kinase p110-alpha/p85-alpha (Homo sapiens, UniProt P42336); assay: Inhibition of human full length PI3K p110alpha/p85alpha using […] as substrate measured after 30 mins by TR-FRET assay; type: protein-complex assay
[2] = Volume of distribution at steady state in rat at 1 mg/kg, iv; type: ADME, organism-based; conditions: in vivo, read-out: Vdss
How it was run: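 Rats and dog received 1 mg/kg intravenously, formulated in 12% w/v Captisol in water. Volume of distribution was taken at steady state from the iv plasma profile. Three animals per dosing route.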

[3] = Chemical stability of the compound at pH 2 phosphate buffer assessed as time required for 50% hydrolytic degradation at 100 ug/ml and 40 degreeC by UPLC-UV analysis; type: physicochemical; conditions: dose 100 µg/ml, read-out: Time (converted)
How it was run: (§1)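 Compound diluted from acetonitrile or DMSO stock to 100 μg/mL final in 50 mM phosphate buffer, pH 2 (or pH 7), ionic strength 0.15 M NaCl, 40 °C in autosampler. Timed injections analysed by reverse-phase UPLC-UV (220 nm); pseudo-first-order kobs from ln c vs time; t50 and t90 calculated.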

[4] = Chemical stability of the compound at pH 2 phosphate buffer assessed as time required for 90% hydrolytic degradation at 100 ug/ml and 40 degreeC by UPLC-UV analysis; type: physicochemical; conditions: in the assay text read “10% hydrolytic degradation” for “90% hydrolytic degradation”, dose 100 µg/ml; how it was run: as §1
[5] = target: Voltage-gated inwardly rectifying potassium channel KCNH2 (Homo sapiens, UniProt Q12809); assay: Inhibition of human ERG at 25 uM
[6] = Clearance in Sprague-Dawley rat at 1 mg/kg, iv measured over 24 hrs by LC/MS/MS analysis; type: ADME, organism-based; conditions: in vivo
How it was run: (§2)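 Intravenous 1 mg/kg and oral 5 mg/kg doses. Vehicle: 5% ethanol/55% PEG 400/40% water for rats and dogs; 5% ethanol/22% PEG 400/73% water for cynomolgus; 5% ethanol/25% PEG 400/70% water for rhesus. Half-life and MRT from iv; mean ± SD, n = 3 per route.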

[7] = Terminal half life in Beagle dog at 1 mg/kg, iv measured over 24 hrs by LC/MS/MS analysis; type: ADME, organism-based, Canis lupus familiaris; conditions: in vivo, read-out: beta t1/2 (converted)
How it was run: (§3)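 Single intravenous dose of 1 mg/kg. Vehicles: rats and dogs 5% ethanol/55% PEG 400/40% water; cynomolgus monkeys 5% ethanol/22% PEG 400/73% water; rhesus monkeys 5% ethanol/25% PEG 400/70% water. Plasma concentration–time data gave Vss and iv half-life. Reported as mean ± SD, n = 3.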

[8] = Oral bioavailability in Beagle dog at 5 mg/kg measured over 24 hrs by LC/MS/MS analysis; type: ADME, organism-based, Canis lupus familiaris; conditions: in vivo; how it was run: as §2
[9] = Volume of distribution at steady state in cynomolgus monkey at 1 mg/kg, iv measured over 24 hrs by LC/MS/MS analysis; type: ADME, organism-based, Macaca fascicularis; conditions: in vivo, read-out: Vdss; how it was run: as §3
[10] = MRT in cynomolgus monkey at 1 mg/kg, iv measured over 24 hrs by LC/MS/MS analysis; type: ADME, organism-based, Macaca fascicularis; conditions: in vivo; how it was run: as §2
[11] = Clearance in rhesus monkey at 1 mg/kg, iv measured over 24 hrs by LC/MS/MS analysis; type: ADME, organism-based, Macaca mulatta; conditions: in vivo; how it was run: as §2
[12] = target: T1, Phosphatidylinositol 4,5-bisphosphate 3-kinase catalytic subunit delta isoform (Homo sapiens, UniProt O00329); assay: Inhibition of PI3Kdelta in human whole blood assessed as inhibition of BCR-induced B-cell activation
T1 sequence (O00329 whole entry): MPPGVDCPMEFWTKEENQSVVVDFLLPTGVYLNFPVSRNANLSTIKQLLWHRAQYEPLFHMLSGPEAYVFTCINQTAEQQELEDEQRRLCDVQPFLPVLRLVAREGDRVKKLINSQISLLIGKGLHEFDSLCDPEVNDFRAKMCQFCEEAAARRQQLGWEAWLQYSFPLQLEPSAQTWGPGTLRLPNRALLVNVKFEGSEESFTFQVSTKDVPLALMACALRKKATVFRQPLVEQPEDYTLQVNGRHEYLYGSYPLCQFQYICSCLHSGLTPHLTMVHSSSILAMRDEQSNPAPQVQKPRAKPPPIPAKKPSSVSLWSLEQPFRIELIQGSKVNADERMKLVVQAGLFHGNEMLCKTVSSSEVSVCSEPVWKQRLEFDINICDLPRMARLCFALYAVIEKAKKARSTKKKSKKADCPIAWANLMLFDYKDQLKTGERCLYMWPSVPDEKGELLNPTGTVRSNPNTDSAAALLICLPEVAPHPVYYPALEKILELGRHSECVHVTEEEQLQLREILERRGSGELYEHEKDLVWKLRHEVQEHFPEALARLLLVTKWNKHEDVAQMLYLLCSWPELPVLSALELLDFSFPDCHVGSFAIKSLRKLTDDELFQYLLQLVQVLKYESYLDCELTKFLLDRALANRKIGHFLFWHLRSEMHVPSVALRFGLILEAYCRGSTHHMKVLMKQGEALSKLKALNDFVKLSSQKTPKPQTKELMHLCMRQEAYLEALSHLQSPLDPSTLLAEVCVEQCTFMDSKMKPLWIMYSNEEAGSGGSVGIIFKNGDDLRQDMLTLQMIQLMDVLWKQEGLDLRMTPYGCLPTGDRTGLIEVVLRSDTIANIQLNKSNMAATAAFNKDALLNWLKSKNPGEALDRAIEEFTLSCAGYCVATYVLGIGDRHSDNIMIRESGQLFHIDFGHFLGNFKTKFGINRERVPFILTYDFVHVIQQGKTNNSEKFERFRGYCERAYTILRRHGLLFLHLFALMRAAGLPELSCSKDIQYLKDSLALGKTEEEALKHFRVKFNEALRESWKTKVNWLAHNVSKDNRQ

[13] = Plasma concentration in Lewis rat at 1 to 5 mg/kg, po measured at 12 hrs; type: ADME, organism-based; conditions: dose 1-5 mg/kg
How it was run: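 Female Lewis rats given a single oral dose of 1 or 5 mg/kg; plasma concentration–time profiles determined; mean ± SD, n = 3.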

[14] = tested on: Rattus norvegicus; assay: Antiarthritic activity in Lewis rat model of Freund's incomplete adjuvant-induced arthritis assessed as inhibition of bone resorption at 0.3 to 3 mg/kg, po bid administered for 7 days at 12 hrs interval starting from day 10 to day 16 post-immunization by microscopic analysis relative to control; type: functional; set-up: scale not given: the % may be the effect or the level left; conditions: dose 0.3-3 mg/kg, time 7 day
How it was run: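 Female Lewis rats with established collagen-induced arthritis dosed orally twice daily for 7 days at 0.3, 1 and 3 mg/kg, starting day 10 after second collagen immunization. Joint histopathology scored for pannus formation, cartilage damage, bone resorption and periosteal bone formation; ED50 derived. n = 8/treatment group, n = 4 normal controls.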

[15] = In vivo inhibition of PI3Kdelta in Lewis rat model of Freund's incomplete adjuvant-induced arthritis at 3 mg/kg, po bid administered for 7 days at 12 hrs interval starting from day 10 to day 16 post-immunization relative to control; type: functional; conditions: 168 h, time 7 day
How it was run: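 CIA Lewis rats dosed orally twice daily for 7 days at 0.3, 1 or 3 mg/kg; blood/plasma drug levels taken on day 7, 12 h after final dose, and related to PI3Kδ inhibition at trough.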

[16] = target: T2, Phosphatidylinositol 4,5-bisphosphate 3-kinase catalytic subunit delta isoform (Homo sapiens) (UniProt O00329); conditions: Blood, time 7.0 day
T2 sequence (whole entry): T1 sequence (O00329 whole entry)

Voltage-gated inwardly rectifying potassium channel KCNH2, sequence (Q12809 whole entry): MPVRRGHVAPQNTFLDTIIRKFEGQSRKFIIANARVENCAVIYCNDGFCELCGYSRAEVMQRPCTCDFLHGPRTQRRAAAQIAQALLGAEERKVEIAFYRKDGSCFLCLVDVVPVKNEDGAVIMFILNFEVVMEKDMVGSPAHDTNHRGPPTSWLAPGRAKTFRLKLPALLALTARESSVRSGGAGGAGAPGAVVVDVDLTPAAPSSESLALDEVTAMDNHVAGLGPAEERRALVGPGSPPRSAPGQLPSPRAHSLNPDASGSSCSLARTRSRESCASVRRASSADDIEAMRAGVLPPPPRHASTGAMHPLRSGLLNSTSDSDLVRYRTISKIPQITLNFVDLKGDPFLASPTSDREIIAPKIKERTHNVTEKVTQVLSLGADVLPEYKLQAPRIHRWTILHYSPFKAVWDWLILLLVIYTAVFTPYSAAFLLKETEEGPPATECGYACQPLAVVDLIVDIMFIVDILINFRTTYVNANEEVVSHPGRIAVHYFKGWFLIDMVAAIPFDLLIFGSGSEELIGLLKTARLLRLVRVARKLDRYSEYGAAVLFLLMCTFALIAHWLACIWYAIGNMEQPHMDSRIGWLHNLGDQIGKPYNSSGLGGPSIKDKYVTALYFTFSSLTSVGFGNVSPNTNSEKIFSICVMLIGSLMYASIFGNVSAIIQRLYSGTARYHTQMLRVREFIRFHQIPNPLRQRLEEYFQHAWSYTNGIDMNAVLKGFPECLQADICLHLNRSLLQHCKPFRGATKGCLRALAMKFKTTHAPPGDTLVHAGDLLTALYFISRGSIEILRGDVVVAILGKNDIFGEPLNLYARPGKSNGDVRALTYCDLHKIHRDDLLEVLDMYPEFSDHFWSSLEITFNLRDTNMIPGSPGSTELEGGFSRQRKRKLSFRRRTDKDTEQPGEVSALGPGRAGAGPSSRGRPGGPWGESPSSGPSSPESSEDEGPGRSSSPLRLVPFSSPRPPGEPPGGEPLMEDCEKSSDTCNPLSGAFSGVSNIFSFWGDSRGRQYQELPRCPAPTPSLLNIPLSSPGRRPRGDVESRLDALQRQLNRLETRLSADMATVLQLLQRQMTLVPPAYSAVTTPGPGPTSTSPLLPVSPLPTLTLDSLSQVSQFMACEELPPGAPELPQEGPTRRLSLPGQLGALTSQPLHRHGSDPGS
PI3-kinase p110-alpha/p85-alpha, sequence (P27986 whole entry): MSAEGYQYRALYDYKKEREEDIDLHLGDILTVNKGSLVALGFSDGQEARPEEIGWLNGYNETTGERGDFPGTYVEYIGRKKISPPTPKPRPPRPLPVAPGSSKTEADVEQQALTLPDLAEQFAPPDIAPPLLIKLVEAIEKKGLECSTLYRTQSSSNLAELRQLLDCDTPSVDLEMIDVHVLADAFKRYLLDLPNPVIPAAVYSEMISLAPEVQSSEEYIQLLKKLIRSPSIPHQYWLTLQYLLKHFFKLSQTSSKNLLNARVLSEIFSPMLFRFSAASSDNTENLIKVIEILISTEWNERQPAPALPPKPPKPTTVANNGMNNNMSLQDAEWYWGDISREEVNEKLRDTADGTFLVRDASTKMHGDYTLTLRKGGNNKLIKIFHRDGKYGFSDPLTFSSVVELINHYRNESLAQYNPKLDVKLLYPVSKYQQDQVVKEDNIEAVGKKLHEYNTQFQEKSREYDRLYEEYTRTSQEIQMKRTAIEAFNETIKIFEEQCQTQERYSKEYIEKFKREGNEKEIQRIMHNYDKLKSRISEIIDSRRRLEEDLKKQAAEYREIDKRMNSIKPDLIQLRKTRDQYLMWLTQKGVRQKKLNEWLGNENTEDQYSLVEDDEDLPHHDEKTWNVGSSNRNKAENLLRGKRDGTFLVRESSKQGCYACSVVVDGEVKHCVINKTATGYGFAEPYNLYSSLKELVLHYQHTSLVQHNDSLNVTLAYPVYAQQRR
PI3-kinase p110-alpha/p85-alpha, sequence (P42336 whole entry): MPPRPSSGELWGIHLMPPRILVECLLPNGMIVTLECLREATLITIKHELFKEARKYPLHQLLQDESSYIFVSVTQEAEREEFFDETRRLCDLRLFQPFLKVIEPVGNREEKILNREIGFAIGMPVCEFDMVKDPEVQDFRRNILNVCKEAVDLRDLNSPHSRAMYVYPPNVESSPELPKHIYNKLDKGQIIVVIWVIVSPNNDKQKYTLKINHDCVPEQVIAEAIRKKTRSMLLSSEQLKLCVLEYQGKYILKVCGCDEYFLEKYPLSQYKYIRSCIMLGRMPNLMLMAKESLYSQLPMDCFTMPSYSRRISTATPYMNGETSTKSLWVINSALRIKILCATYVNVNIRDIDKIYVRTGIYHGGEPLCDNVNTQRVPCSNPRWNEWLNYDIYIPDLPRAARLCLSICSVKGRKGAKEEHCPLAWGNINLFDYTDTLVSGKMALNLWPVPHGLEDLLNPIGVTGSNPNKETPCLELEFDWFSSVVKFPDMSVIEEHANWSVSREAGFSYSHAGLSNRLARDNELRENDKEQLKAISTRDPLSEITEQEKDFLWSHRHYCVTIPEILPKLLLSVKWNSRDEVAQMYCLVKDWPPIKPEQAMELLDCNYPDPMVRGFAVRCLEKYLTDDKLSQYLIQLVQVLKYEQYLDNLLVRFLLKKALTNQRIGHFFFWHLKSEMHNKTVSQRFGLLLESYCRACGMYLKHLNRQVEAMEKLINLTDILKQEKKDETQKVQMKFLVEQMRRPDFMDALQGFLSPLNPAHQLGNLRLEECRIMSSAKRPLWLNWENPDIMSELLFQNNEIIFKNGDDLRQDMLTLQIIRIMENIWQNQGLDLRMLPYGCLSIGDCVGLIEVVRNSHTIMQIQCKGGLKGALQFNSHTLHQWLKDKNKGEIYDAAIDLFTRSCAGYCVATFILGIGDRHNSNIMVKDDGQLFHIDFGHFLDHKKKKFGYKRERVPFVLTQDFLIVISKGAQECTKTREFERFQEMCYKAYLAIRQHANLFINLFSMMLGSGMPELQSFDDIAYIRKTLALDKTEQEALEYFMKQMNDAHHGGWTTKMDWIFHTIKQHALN

pIC50 [1]: 6.12 | Vd [2]: 0.83 L/kg | half-life at 100 ug/ml [3]: 20 h | Time [4]: 3.1 h | clearance [6]: 7.17 mL/min/kg | half-life [7]: 2.01 h | bioavailability [8]: 49% | Vd [9]: 1.21 L/kg | MRT [10]: 3.05 h | clearance [11]: 11.7 mL/min/kg | pEC50 [12]: 8.62 | concentration at 12 h [13]: > 32 nM | EC90 [16]: 21 nM
SMILES: N#Cc1c(N)nc(N)nc1N[C@H](c1nc2c(F)ccc(Cl)c2c(=O)n1-c1cccnc1)C1CC1 [GS-9901]
inhibition (INH) [5]: Not Active | Activity [14]: 50% | inhibition in vivo at 3 mg/kg [15]: > 90%
